Columns and labels:
HEK-293T = test: Incucyte cell viability with HEK293T; type: toxicity, cell-based; conditions: human, 10 µM, compound concentration 10 uM; also: filed as whole numbers so only -1 and 0 and 1 occur
U2OS = test: Multiplex assay against U2OS; type: toxicity, cell-based; conditions: human
How it was run: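 Compound was added to live cells that had been stained at seeding with Hoechst33342, BioTracker Green Microtubule Cytoskeleton Dye, MitoTracker Red and Annexin V Alexa Fluor 680, and imaging followed on a CQ1 microscope at 37°C and 5% CO2. CellPathfinder machine-learning gating divided cells into Hoechst high-intensity objects or normal cells, normal cells into healthy, pyknosed or fragmented nuclei, and pyknosed cells into mitotic or apoptotic. Tubulin, mitochondrial-mass and membrane-permeability phenotypes are per cents of healthy-nucleus cells.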

[1] = 12 h, 1 µM, compound concentration 1 uM, replicate 1
[2] = 12 h, 1 µM, compound concentration 1 uM, replicate 2
[3] = 12 h, 10 µM, compound concentration 10 uM, replicate 1
[4] = 12 h, 10 µM, compound concentration 10 uM, replicate 2
[5] = 24 h, 1 µM, compound concentration 1 uM, replicate 1
[6] = 24 h, 1 µM, compound concentration 1 uM, replicate 2

## CCC(=O)O[C@]1(C(=O)SCF)[C@H](C)C[C@H]2[C@@H]3C[C@H](F)C4=CC(=O)C=C[C@]4(C)[C@@]3(F)[C@@H](O)C[C@@]21C [FLUTICASONE PROPIONATE]
HEK-293T; 0 h, replicate number 1, timepoint 0 hours
  Growth Rate: 1
HEK-293T; 0 h, replicate number 2, timepoint 0 hours
  Growth Rate: 0
HEK-293T; 6 h, replicate number 1, timepoint 6 hours
  Growth Rate: 0
HEK-293T; 12 h, replicate number 1, timepoint 12 hours
  Growth Rate: 0
HEK-293T; 18 h, replicate number 1, timepoint 18 hours
  Growth Rate: 0
HEK-293T; 18 h, replicate number 2, timepoint 18 hours
  Growth Rate: 1
HEK-293T; 24 h, replicate number 1, timepoint 24 hours
  Growth Rate: 0
HEK-293T; 24 h, replicate number 2, timepoint 24 hours
  Growth Rate: 1
U2OS; [1]
  Population Apoptotic (%): 35%
  Population Fragmented Nuclei (%): 8%
  Population Healthy Nuclei (%): 81%
  Population Hoechst High Intensity Objects (%): 5%
  Population Membrane Permeable-Phenotype (%): 7%
  Population Mitochondria Different-Phenotype (%): 7%
  Population Mitotic Cells (%): 64%
  Population Normal (%): 94%
  Population Pyknosed Nuclei (%): 9%
  Population Tubulin-Different-Phenotype (%): 10%
  Total Cell Count: 182
U2OS; [2]
  Population Apoptotic (%): 71%
  Population Fragmented Nuclei (%): 4%
  Population Healthy Nuclei (%): 78%
  Population Hoechst High Intensity Objects (%): 12%
  Population Membrane Permeable-Phenotype (%): 3%
  Population Mitochondria Different-Phenotype (%): 9%
  Population Mitotic Cells (%): 28%
  Population Normal (%): 87%
  Population Pyknosed Nuclei (%): 16%
  Population Tubulin-Different-Phenotype (%): 9%
  Total Cell Count: 68
U2OS; [3]
  Population Apoptotic (%): 53%
  Population Fragmented Nuclei (%): 14%
  Population Healthy Nuclei (%): 72%
  Population Hoechst High Intensity Objects (%): 9%
  Population Membrane Permeable-Phenotype (%): 22%
  Population Mitochondria Different-Phenotype (%): 47%
  Population Mitotic Cells (%): 46%
  Population Normal (%): 90%
  Population Pyknosed Nuclei (%): 13%
  Population Tubulin-Different-Phenotype (%): 48%
  Total Cell Count: 155
U2OS; [4]
  Population Apoptotic (%): 28%
  Population Fragmented Nuclei (%): 8%
  Population Healthy Nuclei (%): 81%
  Population Hoechst High Intensity Objects (%): 8%
  Population Membrane Permeable-Phenotype (%): 3%
  Population Mitochondria Different-Phenotype (%): 37%
  Population Mitotic Cells (%): 71%
  Population Normal (%): 92%
  Population Pyknosed Nuclei (%): 10%
  Population Tubulin-Different-Phenotype (%): 35%
  Total Cell Count: 48
U2OS; [5]
  Population Apoptotic (%): 37%
  Population Fragmented Nuclei (%): 4%
  Population Healthy Nuclei (%): 86%
  Population Hoechst High Intensity Objects (%): 3%
  Population Membrane Permeable-Phenotype (%): 6%
  Population Mitochondria Different-Phenotype (%): 5%
  Population Mitotic Cells (%): 62%
  Population Normal (%): 96%
  Population Pyknosed Nuclei (%): 8%
  Population Tubulin-Different-Phenotype (%): 6%
  Total Cell Count: 230
U2OS; [6]
  Population Apoptotic (%): 16%
  Population Fragmented Nuclei (%): 3%
  Population Healthy Nuclei (%): 84%
  Population Hoechst High Intensity Objects (%): 11%
  Population Membrane Permeable-Phenotype (%): 11%
  Population Mitochondria Different-Phenotype (%): 11%
  Population Mitotic Cells (%): 83%
  Population Normal (%): 88%
  Population Pyknosed Nuclei (%): 11%

Source: ChEMBL document CHEMBL4689842, “EUbOPEN Chemogenomics Library wave 1” (2021)
